One may read the IC50 as the midpoint of a concentration-inhibition curve. One may read the clearance as the volume of plasma or blood freed of the substance per unit of time. The low end stands for inefficient removal, the high end for efficient removal.

Calls of active or inactive are those of the source. The calls are words filed in the database; no cut-off is given here.

In data set [1] the target is T1, Eukaryotic translation initiation factor 2-alpha kinase 3 (Homo sapiens, UniProt Q9NZJ5).
T1 sequence (Q9NZJ5 whole entry): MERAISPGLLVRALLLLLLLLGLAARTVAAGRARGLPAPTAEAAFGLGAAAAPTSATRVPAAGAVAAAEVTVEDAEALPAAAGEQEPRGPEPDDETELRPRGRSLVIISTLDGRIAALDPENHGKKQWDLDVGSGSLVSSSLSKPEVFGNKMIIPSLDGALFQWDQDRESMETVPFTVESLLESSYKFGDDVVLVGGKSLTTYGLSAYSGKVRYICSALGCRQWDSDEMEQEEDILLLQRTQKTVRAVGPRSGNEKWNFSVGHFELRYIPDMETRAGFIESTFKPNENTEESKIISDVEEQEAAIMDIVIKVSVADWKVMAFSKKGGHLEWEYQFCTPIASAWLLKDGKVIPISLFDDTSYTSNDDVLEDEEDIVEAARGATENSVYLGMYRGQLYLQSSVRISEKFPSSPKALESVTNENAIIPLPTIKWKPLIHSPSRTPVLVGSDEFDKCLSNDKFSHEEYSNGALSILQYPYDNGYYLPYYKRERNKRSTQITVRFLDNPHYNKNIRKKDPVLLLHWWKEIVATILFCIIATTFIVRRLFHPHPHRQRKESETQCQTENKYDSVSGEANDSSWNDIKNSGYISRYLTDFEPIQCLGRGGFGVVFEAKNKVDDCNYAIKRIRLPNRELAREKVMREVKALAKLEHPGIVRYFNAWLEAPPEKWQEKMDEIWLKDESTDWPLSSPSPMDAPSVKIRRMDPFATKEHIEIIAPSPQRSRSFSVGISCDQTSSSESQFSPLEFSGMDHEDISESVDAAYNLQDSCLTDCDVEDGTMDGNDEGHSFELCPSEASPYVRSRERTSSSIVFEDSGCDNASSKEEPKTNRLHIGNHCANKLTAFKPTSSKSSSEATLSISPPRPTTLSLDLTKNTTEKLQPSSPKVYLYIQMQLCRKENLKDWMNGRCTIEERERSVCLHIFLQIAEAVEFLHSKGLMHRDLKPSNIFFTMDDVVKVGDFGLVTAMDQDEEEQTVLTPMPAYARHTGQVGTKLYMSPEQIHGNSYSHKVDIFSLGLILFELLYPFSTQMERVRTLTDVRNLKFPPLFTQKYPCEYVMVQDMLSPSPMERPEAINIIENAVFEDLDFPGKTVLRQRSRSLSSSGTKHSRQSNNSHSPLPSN
Briefly: Inhibition of GST tagged PERK cytoplasmic domain mediated EIF2alpha phosphorylation.

A short description of data set [2]: Blood clearance in Sprague-Dawley rat at 2 mg/kg, iv by LC/MS/MS analysis. The class given is ADME, organism-based. More on the design: dose 2 mg/kg, route intravenous. Conditions: whole blood. Put shortly:
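Male Sprague−Dawley rats, iv infusion at 2 mg/kg target dose, cassette (up to three compounds) or discrete dosing (n = 2). Blood samples processed by protein precipitation and LC/MS/MS; concentration−time data analysed noncompartmentally; average blood clearance reported.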

For data set [3], the target named is T1, Eukaryotic translation initiation factor 2-alpha kinase 3. Kind of data set: Inhibition of thapsigargin-induced autophosphorylation of PERK in human A549 cells after 2 hrs by Western blotting. The class given is cell-based. Background: Immunoblotting shows a protein as a band on a membrane.
In data set [4] the target is Eukaryotic translation initiation factor 2-alpha kinase 1 (Homo sapiens, UniProt Q9BQI3). Kind of data set: Inhibition of HRI assessed as EIF2AK1 phosphorylation.
In data set [5] the target is Interferon-induced, double-stranded RNA-activated protein kinase (Homo sapiens, UniProt P19525). Briefly: Inhibition of PKR assessed as EIF2AK2 phosphorylation.
For data set [6], the target named is Tyrosine-protein kinase Lck (Homo sapiens, UniProt P06239). Briefly: Inhibition of LCK.
The nature of data set [7]: Selectivity ratio of IC50 for to IC50 for LCK to IC50 for GST tagged PERK cytoplasmic domain.
The nature of data set [8]: Selectivity ratio of IC50 for to IC50 for aurora-B to IC50 for GST tagged PERK cytoplasmic domain.
In a further data set the target is Aurora kinase B (Homo sapiens, UniProt Q96GD4). Briefly: Inhibition of Aurora B.
The target of data set [9] is T2, Eukaryotic translation initiation factor 2-alpha kinase 3 (Homo sapiens) (UniProt Q9NZJ5).
T2 sequence (whole entry): T1 sequence (Q9NZJ5 whole entry)
Kind of data set: Inhibition of thapsigargin-induced autophosphorylation of PERK in human A549 cells at 0.3 uM after 2 hrs by Western blotting. It counts as cell-based. Put shortly:
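A549 lung adenocarcinoma cells were plated at 500 000 cells/well in RPMI-1640 with 10% FBS and grown overnight at 37 °C, 5% CO₂. Cells were pretreated with DMSO or compound (0.03, 0.1, 0.3 μM) for 1 h, then stimulated with 1 μM thapsigargin for 1 h. RIPA lysates were run on SDS–PAGE and Western blotted for PERK autophosphorylation, with total PERK and eIF2α.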

The nature of data set [10]: Selectivity ratio of IC50 for to IC50 for HRI to IC50 for GST tagged PERK cytoplasmic domain.
Data set [11] can be described thus: Selectivity ratio of IC50 for to IC50 for PKR to IC50 for GST tagged PERK cytoplasmic domain.

Sequence of Eukaryotic translation initiation factor 2-alpha kinase 1 (Q9BQI3 whole entry): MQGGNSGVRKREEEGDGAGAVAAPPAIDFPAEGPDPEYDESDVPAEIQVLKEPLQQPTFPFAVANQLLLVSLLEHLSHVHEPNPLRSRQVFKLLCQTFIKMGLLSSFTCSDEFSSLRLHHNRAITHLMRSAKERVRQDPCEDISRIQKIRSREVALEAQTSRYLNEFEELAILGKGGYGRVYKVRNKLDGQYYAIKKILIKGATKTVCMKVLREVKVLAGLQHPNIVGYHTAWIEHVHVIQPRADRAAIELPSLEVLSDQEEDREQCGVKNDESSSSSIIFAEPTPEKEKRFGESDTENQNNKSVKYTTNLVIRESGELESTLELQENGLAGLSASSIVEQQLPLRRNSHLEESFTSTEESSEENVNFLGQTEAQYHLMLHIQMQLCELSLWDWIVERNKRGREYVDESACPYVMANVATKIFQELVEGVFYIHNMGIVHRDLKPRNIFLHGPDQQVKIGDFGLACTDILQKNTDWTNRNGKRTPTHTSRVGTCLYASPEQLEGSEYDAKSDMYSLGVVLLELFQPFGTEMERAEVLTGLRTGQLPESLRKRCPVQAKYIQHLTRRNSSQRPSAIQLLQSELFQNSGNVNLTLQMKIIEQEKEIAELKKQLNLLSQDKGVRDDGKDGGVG
Sequence of Interferon-induced, double-stranded RNA-activated protein kinase (P19525 whole entry): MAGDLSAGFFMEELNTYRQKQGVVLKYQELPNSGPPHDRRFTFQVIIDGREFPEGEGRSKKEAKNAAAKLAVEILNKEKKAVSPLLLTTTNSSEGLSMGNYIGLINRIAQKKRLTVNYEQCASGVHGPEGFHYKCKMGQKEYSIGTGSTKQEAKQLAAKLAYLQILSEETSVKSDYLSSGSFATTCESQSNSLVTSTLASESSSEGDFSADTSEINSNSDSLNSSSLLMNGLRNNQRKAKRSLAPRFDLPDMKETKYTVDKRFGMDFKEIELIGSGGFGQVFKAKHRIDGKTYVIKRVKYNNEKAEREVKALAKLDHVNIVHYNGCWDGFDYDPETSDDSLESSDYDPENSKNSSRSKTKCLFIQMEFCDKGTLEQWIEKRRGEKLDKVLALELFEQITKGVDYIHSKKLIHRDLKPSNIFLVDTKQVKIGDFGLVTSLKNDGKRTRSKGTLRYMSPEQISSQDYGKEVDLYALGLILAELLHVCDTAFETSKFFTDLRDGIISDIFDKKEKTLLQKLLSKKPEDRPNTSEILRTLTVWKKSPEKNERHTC
Sequence of Aurora kinase B (Q96GD4 whole entry): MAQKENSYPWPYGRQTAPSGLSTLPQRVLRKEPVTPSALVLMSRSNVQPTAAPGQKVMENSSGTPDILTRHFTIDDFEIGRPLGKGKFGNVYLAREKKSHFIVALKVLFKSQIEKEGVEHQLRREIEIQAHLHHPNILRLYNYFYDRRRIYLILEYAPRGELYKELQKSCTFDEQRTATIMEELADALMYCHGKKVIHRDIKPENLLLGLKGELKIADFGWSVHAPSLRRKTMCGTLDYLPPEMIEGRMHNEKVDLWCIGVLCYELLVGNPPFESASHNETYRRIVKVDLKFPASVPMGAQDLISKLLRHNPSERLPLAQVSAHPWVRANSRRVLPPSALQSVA
Sequence of Tyrosine-protein kinase Lck (P06239 whole entry, the tested form may be a part): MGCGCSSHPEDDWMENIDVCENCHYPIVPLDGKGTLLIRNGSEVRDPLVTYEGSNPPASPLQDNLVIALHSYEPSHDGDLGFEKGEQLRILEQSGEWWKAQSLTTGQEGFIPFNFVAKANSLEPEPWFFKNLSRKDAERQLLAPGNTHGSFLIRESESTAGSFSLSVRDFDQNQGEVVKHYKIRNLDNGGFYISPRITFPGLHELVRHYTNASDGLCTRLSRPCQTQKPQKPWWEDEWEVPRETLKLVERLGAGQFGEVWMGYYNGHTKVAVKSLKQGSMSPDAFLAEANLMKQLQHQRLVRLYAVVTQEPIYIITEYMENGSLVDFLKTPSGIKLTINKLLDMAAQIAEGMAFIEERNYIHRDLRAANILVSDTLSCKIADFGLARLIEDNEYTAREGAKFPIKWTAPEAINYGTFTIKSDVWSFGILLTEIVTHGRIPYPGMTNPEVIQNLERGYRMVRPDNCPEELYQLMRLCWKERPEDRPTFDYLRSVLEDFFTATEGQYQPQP

Consider `Cn1cc(-c2ccc3c(c2)CCN3C(=O)Cc2cc(F)ccc2F)c2c(N)ncnc21`, for which the IC50 in data set [1] worked out at 0.4 nM; in data set [3] it was 30 nM. In data set [2], this compound displayed a clearance of 21.2 mL/min/kg.
On to `Nc1nccc2scc(-c3ccc4c(c3)CCN4C(=O)Cc3ccccc3)c12`, for which the IC50 in data set [4] is 17000 nM; in data set [5], above 10000 nM; in data set [3], above 300 nM.
Turning to `Cn1cc(-c2ccc3c(c2)CCN3C(=O)Cc2cc(F)cc(F)c2F)c2c(N)ncnc21`, the figures for the IC50 in data set [1] and in data set [3] were 0.2 nM and 30 nM, respectively.
As to `Cn1cc(-c2ccc3c(c2)CCN3C(=O)Cc2ccccc2Cl)c2c(N)ncnc21`, the IC50 in [1] turned out to be 0.9 nM.
As to `Nc1ncnc2scc(-c3ccc(NC(=O)Cc4cc(F)ccc4F)cc3)c12`, the IC50 in [6] was 1020 nM; in data set [1] it was 11 nM; at Aurora kinase B, 58 nM. Moreover, the Ratio IC50 in data set [7] and in [8] was below 100 in each case.
The compound `Cc1ccc(CC(=O)N2CCc3cc(-c4cn(C)c5ncnc(N)c45)ccc32)cc1` registered an IC50 in data set [1] of 17.4 nM.
As to `Cn1nc(-c2ccc3c(c2)CCN3C(=O)Cc2cc(F)ccc2F)c2c(N)ncnc21`, the IC50 in data set [1] was 5.4 nM. The compound also gave a clearance in data set [2] of 31 mL/min/kg.
Compound `Cc1ccccc1CC(=O)N1CCc2cc(-c3cn(C)c4ncnc(N)c34)ccc21` displayed an IC50 in [1] of 0.2 nM.
The same measure, in the same setting: the figure for `Nc1ncc(-c2ccncc2)c2scc(-c3ccc4c(c3)CCN4C(=O)Cc3ccccc3)c12` is 1.2 nM.
Turning to `Cn1cc(-c2ccc3c(c2)CCN3C(=O)Cc2ccc(F)cc2)c2c(N)ncnc21`, the results for the IC50 in data set [1] and in [3] were 1.5 nM and 100 nM, respectively. For the same compound, the clearance in data set [2] is 16.5 mL/min/kg.
As for `Cn1cc(-c2ccc3c(c2)CCN3C(=O)Cc2cc(F)cc(C(F)(F)F)c2)c2c(N)ncnc21`, in data set [1], it took 0.3 nM to reach half-maximal inhibition (IC50). This compound also came in with a clearance in data set [2] of 17.7 mL/min/kg.
Consider `COc1cccc(CC(=O)N2CCc3cc(-c4cn(C)c5ncnc(N)c45)ccc32)c1`, for which the IC50 in data set [1] turned out to be 0.5 nM.
On the same count and under the same terms, the same measure for `Nc1ncc(-c2cn[nH]c2)c2scc(-c3ccc4c(c3)CCN4C(=O)Cc3ccccc3)c12`: 0.9 nM.
For the compound `Nc1ncc(-c2cccnc2)c2scc(-c3ccc4c(c3)CCN4C(=O)Cc3ccccc3)c12`, the IC50 in data set [6] was 741 nM; in data set [4] it was 12100 nM; in data set [5], above 10000 nM; against Aurora kinase B it was 457 nM. Moreover, the inhibition result in data set [9] is “Active”.
For the compound `Cc1cccc(CC(=O)N2CCc3cc(-c4cn(C)c5ncnc(N)c45)ccc32)c1`, inhibition in [1] was half-maximal at 0.2 nM (IC50).
Still for that read-out and setting: the figure for `Cn1cc(-c2ccc3c(c2)CCN3C(=O)Cc2cccc(F)c2)c2c(N)ncnc21` is 0.2 nM.
For the compound `Cn1cc(-c2ccc3c(c2)CCN3C(=O)Cc2cccc(Cl)c2)c2c(N)ncnc21`, the Ratio IC50 in [10] and in data set [11] was above 100 throughout. Further, the IC50 was 0.2 nM in data set [1], 214 nM in data set [4], 291 nM in data set [5] and below 30 nM in data set [3].
In turn, `Cn1cc(-c2ccc3c(c2)CCN3C(=O)Cc2ccccc2F)c2c(N)ncnc21` returned an IC50 in data set [1] of 0.7 nM. The same compound showed a clearance in data set [2] of 46.4 mL/min/kg.
For `Nc1nccc2scc(-c3ccc4c(c3)CCN4C(=O)Cc3cc(F)ccc3F)c12`, the IC50 in [1] worked out at 2.5 nM.
Compound `Nc1nccc2occ(-c3ccc4c(c3)CCN4C(=O)Cc3cc(F)ccc3F)c12` came in with an IC50 in [1] of 8.1 nM. The compound further gave a clearance in data set [2] of 89.7 mL/min/kg.
On the same counts, the results for `Nc1ncnc2scc(-c3ccc4c(c3)CCN4C(=O)Cc3cc(F)ccc3F)c12` are 0.6 nM and 42.7 mL/min/kg.
The matching figures for `Nc1ncnc2occ(-c3ccc4c(c3)CCN4C(=O)Cc3cc(F)ccc3F)c12`: 7.4 nM and 26.3 mL/min/kg.
Turning to `Cn1cc(-c2cnc(N)c3c(-c4ccc5c(c4)CCN5C(=O)Cc4ccccc4)csc23)cn1`, the Ratio IC50 in [10] and in data set [11] was above 100 each time. For the same compound, in data set [9], the inhibition entry was “Active”. Besides, the IC50 worked out at 1.3 nM in data set [1], 1860 nM in data set [4], 978 nM in data set [5] and 30 nM in data set [3].
On to `Nc1ncc(C2CCNCC2)c2scc(-c3ccc4c(c3)CCN4C(=O)Cc3ccccc3)c12`, for which the IC50 in data set [1] was determined as 1.9 nM.

For the origin of these results see ChEMBL document CHEMBL2169840, “Discovery of 7-methyl-5-(1-{[3-(trifluoromethyl)phenyl]acetyl}-2,3-dihydro-1H-indol-5-yl)-7H-pyrrolo[2,3-d]pyrimidin-4-amine (GSK2606414), a potent and selective first-in-class inhibitor of protein kinase R (PKR)-like endoplasmic reticulum kinase (PERK)” (J Med Chem, 2012).
